A short description of data set [1]: (§1) Bovine sGC stimulation measured as relative enzyme activity (percentage of DEA/NO response for the compound to compound 3). The procedure, abridged: (§2)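 Baculovirus-expressed bovine sGC from Sf21 cells, partially purified on Mono-Q. Compound at 1 µM single concentration in Tris buffer pH 7.4 with 5 mM MgCl2, IBMX and GTP; sGC submaximally stimulated with 300 nM DEA/NO, 10 min at room temperature. cGMP by competitive enzyme immunoassay, duplicate, at least n = 2; expressed as % of DEA/NO response, then ratio to benzydamine.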

For data set [2], the species on record is Homo sapiens. Description: Percent inhibition of collagen-induced platelet aggregation at 50 uM concentration. Type of data set: functional.
Data set [3] is described as follows: as §1. The data set is classed as functional. The method in brief:
as §2

The species entered for data set [4] is Homo sapiens. The experiment in a line: Concentration required to inhibit collagen-induced platelet aggregation by 50%. The data set is classed as functional. The procedure, abridged:
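Washed human platelets, prepared from citrated blood with PGI2 and normalized to 250 000 cells/µL in calcium-free Tyrode's buffer pH 7.4. Compound (DMSO ≤0.1% final) added 1 min before an EC50 dose of collagen. Light-transmittance aggregometry at 37 °C, response read 3 min after collagen and normalized to collagen control. IC50 from dose-response curves, mean ± SEM, at least 2 experiments.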

A short description of data set [5]: Activation of bovine sGC Enzyme (soluble Guanylate Cyclase) in Sf21 cells infected with baculo virus in the presence of 30 nM of PAPA/NO. The data set is classed as cell-based. The method in brief:
(§3)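 Bovine sGC expressed in Sf21 cells (baculovirus, 2.5 µg/mL hemin, 27 °C, 48 h), partially purified by Mono-Q anion exchange. Reaction in Tris buffer pH 7.4 with 5 mM MgCl2, 120 µg/mL enzyme, IBMX and GTP, stimulated by 30 nM PAPA/NO, room temperature, 10 min. cGMP read by competitive enzyme immunoassay. EC50 from nonlinear regression, mean ± SEM of at least 3 independent experiments.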

The species entered for data set [6] is Homo sapiens. The experiment in a line: Percent inhibition of collagen-induced platelet aggregation at 100 uM concentration. The data set is classed as functional.
The species entered for data set [7] is Homo sapiens. Description: Percent inhibition of collagen-induced platelet aggregation by 50% at a concentration of 100 uM. Type of data set: functional.
Data set [8] is described as follows: Bioavailability in rat after (dose 5 mg/kg p.o.). Type of data set: ADME, organism-based. The note with it: in vivo, po. The procedure, abridged: (§4)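 Male Sprague-Dawley rats given 5 mg/kg in PBS orally (iv arm also run). Blood taken predose and at 0.5, 1, 2, 3, 4, 6, 10 and 24 h after oral dosing. Serum extracted into diethyl ether and analysed by reversed-phase C18 HPLC.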

Data set [9] can be described thus: Cmax was determined after oral dosing of 5 mg/kg in rat. Type of data set: ADME, organism-based. Details: dose 5 mg/kg, route oral. Conditions: in vivo. The method in brief: as §4
Data set [10] concerns Rattus norvegicus. The experiment in a line: Area under curve (AUC) was determined after oral dosing of 5 mg/kg in rat. The data set is classed as ADME, organism-based. Details: dose 5 mg/kg, route oral. Conditions: in vivo. The procedure, abridged:
as §4

Data set [11] relates to Rattus norvegicus. The experiment in a line: (§5) Compound was evaluated for pharmacokinetic parameter was determined after oral dosing of 2 mg/kg in rat. Details: dose 2 mg/kg, route oral. Conditions: in vivo. Type of data set: ADME, organism-based. The procedure, abridged:
(§6)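 Male Sprague-Dawley rats, cassette-dosed at 2 mg/kg in PBS orally (iv arm also run). Serum extracted into diethyl ether and analysed by reversed-phase C18 HPLC.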

The nature of data set [12]: as §5. The data set is classed as ADME, organism-based. Details: dose 2 mg/kg, route oral. Conditions: in vivo. The procedure, abridged:
as §6

A short description of data set [13]: Bioavailability in rat after (dose 2 mg/kg p.o.). The data set is classed as ADME, organism-based. Conditions: in vivo, po. The procedure, abridged: as §6
Data set [14] can be described thus: Activation of sGC Enzyme (soluble Guanylate Cyclase) in Sf21 cells infected with baculo virus in the presence of 30 nM of PAPA/NO. The data set is classed as functional, cell-based. The method in brief:
as §3

In the case of `CN(C)CCCOc1[nH]nc2ccccc12`, the REA in [1] was 1.93. In data set [2], this compound showed an inhibition at 50 µM of 50%. Turning to `Nc1cc(COc2cc(-c3ccccc3)[nH]n2)ccn1`, the REA in [3] is 0.53.

`CN(C)CCCCCOc1nn(Cc2ccccc2)c2ccccc12` came in with an REA in data set [3] of 0.56. In the case of `CN(C)CCCOc1cc(Cc2ccccc2)n[nH]1`, in data set [4], the half-inhibitory concentration (IC50) was found to be 49.2 µM. For the same compound, in data set [5], the EC50 stood at 0.165 µM. The compound also yielded an REA in [3] of 1.54. For `CN(C)CCCOc1nn(CCc2ccccc2)c2ccccc12`, the REA in data set [3] is 0.84. `CN(C)CCCCOc1nn(Cc2ccccc2)c2ccccc12` returned an IC50 in data set [4] of 7.62 µM. The REA in data set [3] was 0.79. Regarding `CN(C)CCCOc1cc(-c2ccccc2)[nH]n1`, at 100 µM the inhibition in [6] was 19%. In addition, the EC50 in data set [5] amounted to 0.72 µM. In data set [3], the REA stood at 1.49. Regarding `CN(C)CCCOc1nn(S(C)(=O)=O)c2ccccc12`, in data set [4], the IC50 was found to be 21.6 µM. Also, the REA in data set [3] came to 1.07. As to `CN(C)CCCOc1ccn(-c2ccccc2)n1`, in data set [3], the REA was determined as 0.71. Moreover, the inhibition at 100 µM in [7] stood at 3%.

In data set [3], `CCN(CC)CCCOc1cc(-c2ccccc2)[nH]n1` registered an REA of 0.42. For `CN(C)CCCOc1ccn(Cc2ccccc2)n1`, the REA in data set [3] is 0.73. In data set [3], `CC(C)n1nc(OCCCN(C)C)c2ccccc21` had an REA of 0.66. In data set [4], `CN(C)CCCOc1nn(Cc2ccccc2)c2ccccc12` [BENZYDAMINE] registered a half-maximal inhibitory concentration (IC50) of 6.67 µM. Further, in data set [5], the EC50 came out at 1.02 µM. The compound further showed an REA in data set [3] of 1.

`CN(C)CCCCc1cc(-c2ccccc2)[nH]n1` showed an REA in data set [3] of 0.68. As for `CN(C)CCCOc1cc(-c2ccccc2)n(-c2ccccc2)n1`, the bioavailability in [8] was less than 2%. This compound also showed a concentration for half-maximal inhibition (IC50) in data set [4] of 2.84 µM. For the same compound, in [5], the EC50 came out at 0.58 µM. In data set [9], the Cmax stood at 1.4 ng/mL. Further, the REA in data set [3] stood at 1.28. The AUC in data set [10] came out at 3.3 ng·h/mL. In turn, `CN(C)CCOc1nn(Cc2ccccc2)c2ccccc12` had an REA in data set [3] of 0.33. Consider `CN(C)CCCOc1cc(C(=O)N(C)C)n(Cc2ccccc2)n1`, for which, in data set [6], at 100 µM the inhibition was 4%. The compound also registered an REA in data set [3] of 0.93. On the same counts, the results for `CN(C)CCCOc1cc(C(F)(F)F)[nH]n1` are 8% and 1.13. In [3], `CN(C)CCCNc1cc(-c2ccccc2)[nH]n1` registered an REA of 0.66. On the same count and under the same terms, next, `CN(C)CCCOc1cc(-c2ccccc2)nn1Cc1ccccc1`: 0.72. `CN(C)CCCOc1nn(C(=O)c2ccccc2)c2ccccc12` displayed an IC50 in data set [4] of 8.57 µM. This compound gave an REA in data set [3] of 1.04. Regarding `COc1ccc(NC(=O)c2cc(OCCCN(C)C)nn2Cc2ccccc2)cc1`, the EC50 in data set [5] amounted to 5.49 µM. In addition, in data set [3], the REA turned out to be 1.1. In addition, the AUC in data set [10] is 61.1 ng·h/mL. For the compound `CN1CCCC(COc2cc(-c3ccccc3)[nH]n2)C1` (centres undefined), in data set [3], the REA was 0.61. Same read-out and setting: as for `CNC(=O)c1cc(OCCCN(C)C)nn1Cc1ccccc1`, the figure is 0.95.

`CCCN(CCC)C(=O)c1cc(OCCCN(C)C)nn1Cc1ccccc1`: 100 µM produced 35% inhibition in [6]. Moreover, the REA in data set [3] is 1.22.

The compound `CN(C)CCCOc1cc(-c2ccncc2)[nH]n1` came in with an inhibition at 100 µM in [6] of 0%. Moreover, in data set [3], the REA was found to be 1.15.

Regarding `CN(C)CCCOc1cc(-c2ccoc2)[nH]n1`, in data set [4], it took 99 µM to reach half-maximal inhibition (IC50). The REA in [3] worked out at 1.31. Regarding `CN(C)CCCOc1cc(C(=O)O)n(Cc2ccccc2)n1`, the REA in data set [3] turned out to be 1.01.

`CC(=O)n1nc(OCCCN(C)C)c2ccccc21`: the REA in [3] was 0.82. With `NCCCOc1nn(Cc2ccccc2)c2ccccc12`, the REA in [3] came to 0.48. Regarding `CC(COc1nn(Cc2ccccc2)c2ccccc12)CN(C)C` (centres undefined), it took 4.18 µM to reach half-maximal inhibition in data set [4] (IC50). The same compound registered an REA in data set [3] of 0.62.

In data set [3], `Nc1ncccc1COc1cc(-c2ccccc2)[nH]n1` gave an REA of 0.69.

Compound `COc1cc(-c2cc(OCCCN(C)C)[nH]n2)cc(OC)c1OC` returned an IC50 in data set [4] of 41.1 µM. The compound also displayed an REA in data set [3] of 1.1. On to `CN(C)CCCOc1nn(CCCN(C)C)c2ccccc12`, for which the REA in [3] is 0.79. Take `CN(C)CCCOc1nn(-c2ccccc2)c2ccccc12`: 2.46 µM corresponded to half-maximal inhibition in data set [4] (IC50). The compound further displayed an AUC in [11] of 7.9 ng·h/mL. Moreover, the highest level in data set [12] (Cmax) was 3.2 ng/mL. The REA in [3] turned out to be 1.16. The same compound showed a bioavailability in [13] of 2%. Regarding `OCc1ccc(-c2nn(Cc3ccccc3)c3ccccc23)o1`, the EC50 in [14] was determined as 4.11 µM. In data set [6], `CN(C)CCCOc1cc(C(=O)NCc2ccccc2)n(Cc2ccccc2)n1` registered an inhibition at 100 µM of 25%. Besides, in data set [3], the REA turned out to be 1.22. `CN(C)CCCOc1cc(-c2ccccc2)n(Cc2ccccc2)n1` had a half-inhibitory concentration (IC50) in data set [4] of 2.37 µM. In addition, the EC50 in data set [5] came out at 0.44 µM. The compound further came in with an AUC in data set [11] of 15.5 ng·h/mL. Moreover, the Cmax in data set [12] was found to be 3.1 ng/mL. The REA in data set [3] was 1.08. In addition, the bioavailability in data set [13] turned out to be 2%. In data set [3], `CN(C)CCCOc1nn(C(=O)N(C)C)c2ccccc12` showed an REA of 0.78. With `CN(C)CCCOc1cc(C(=O)N2CCOCC2)n(Cc2ccccc2)n1`, the inhibition at 100 µM in data set [6] is 90%. Moreover, the REA in [3] is 0.84. In turn, `c1ccc(-c2cc(OCCCN3CCCC3)n[nH]2)cc1` showed an REA in [3] of 0.85. With `CN(C)CCCOc1[nH]ncc1-c1ccccc1`, the midpoint of inhibition in data set [4], the IC50, lay at 12 µM. In addition, in [3], the REA is 1.17.

What is called inhibition is the relative decrease from the control value, in per cent. A higher inhibition goes with strong suppression. A word on the IC50: it is the concentration at which inhibition is half-maximal. A higher IC50 goes with weaker potency. What is called EC50 is the midpoint of the concentration-response curve. By bioavailability is commonly meant the share of a dose that reaches the circulation, judged against a reference dose that is usually intravenous. Read a low bioavailability as poor availability. What is called Cmax is the highest concentration seen after dosing. A word on the AUC: it is the area under the concentration-time curve, a measure of exposure. Higher therefore signals more exposure.
